In ChEMBL document CHEMBL4020843, “Ligand-Based NMR Study of C-X-C Chemokine Receptor Type 4 (CXCR4)-Ligand Interactions on Living Cancer Cells” (J Med Chem, 2018):
Each block holds one molecule with its values, some of them ahead of it. Active and inactive are the calls of the source. The rule behind the calls is not given here. Residues, ends and D or L forms follow the SMILES beside them.

How the values were obtained:
[1] = tested on: Plasma; experiment: Drug level in human plasma treated with (4R,7S,10S,13S,16R)-16-((S)-2-((S)-2-amino-5-guanidinopentanamido)propanam(4R,7S,10S,13S,16R)-16-((S)-2-((S)-2-amino-5-guanidinopentanamido)propanamido)-7,10-dibenzyl-13-(3-guanidinopropyl)-6,9,12,15-tetraoxo-1,2-dithia-5,8,11,14-tetraazacycloheptadecane-4-carboxylic acid after 15 to 30 mins by ESI-RP-HPLC analysis; assay type: ADME, cell-free
Method in brief: (§1)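 Peptide in sterile water mixed with 90% human serum and incubated at 37 °C. Aliquots taken at 0, 15, 30, 60 and 120 min, precipitated with ACN/0.1% TFA and centrifuged (12 000 rpm, 15 min, 4 °C). Supernatant analysed by RP-HPLC with a 10–90% ACN (0.1% TFA) gradient over 20 min. Relative peptide level taken from A230 peak integration.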

[2] = biological target: T1, C-X-C chemokine receptor type 4 (Homo sapiens, UniProt P61073); experiment: Antagonist activity at CXCR4 in human CCRF-CEM cells assessed as inhibition of PE-conjugated 12G5 antibody binding; assay type: cell-based
T1 sequence (P61073 whole entry): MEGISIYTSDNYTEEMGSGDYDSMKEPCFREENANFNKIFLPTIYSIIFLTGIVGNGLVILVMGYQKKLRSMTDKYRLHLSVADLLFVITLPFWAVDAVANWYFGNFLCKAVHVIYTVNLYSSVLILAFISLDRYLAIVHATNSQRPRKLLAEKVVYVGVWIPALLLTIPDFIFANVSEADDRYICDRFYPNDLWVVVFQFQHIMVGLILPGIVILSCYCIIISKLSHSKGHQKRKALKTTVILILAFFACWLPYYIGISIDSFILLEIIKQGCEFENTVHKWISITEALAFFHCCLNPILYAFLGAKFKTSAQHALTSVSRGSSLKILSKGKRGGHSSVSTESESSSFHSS
Method in brief: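 CCRF-CEM cells (5 × 10^5) preincubated 30 min at 37 °C, 5% CO2 with peptide at 0.01, 0.1, 1 and 10 µM in PBS plus 0.2% BSA and 0.1% NaN3. Then labeled 30 min with PE anti-CXCR4 antibody clone 12G5. IC50 taken as concentration reducing 12G5 binding by 50%, reported as mean ± SD.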

[3] = biological target: T1, C-X-C chemokine receptor type 4; experiment: Binding affinity to CXCR4 in human CCRF-CEM cell membranes assessed as signal to noise ratio in presence of 0.05 mM plerixafor by STD-NMR method
Method in brief: (§2)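 Pellet of 20 x 10^6 intact cells (CCRF-CEM, CXCR4-null CHO or CXCR4-stably transfected CHO) resuspended in 450 µL PBS pH 7.4 plus 50 µL 2H2O. Peptide added for STD, WaterLOGSY or trNOESY 1H NMR. Spectra of peptide alone and of cells alone acquired as reference. Competition run by adding plerixafor to the indicated concentration (0.010–0.100 mM in STD). STD/WaterLOGSY read as signal-to-noise ratio.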

[4] = biological target: T1, C-X-C chemokine receptor type 4; experiment: Binding affinity to CXCR4 in human CCRF-CEM cell membranes assessed as signal to noise ratio in presence of 0.02 mM plerixafor by STD-NMR method; method in brief: as §2
[5] = Half life in human plasma by HPLC analysis; assay type: ADME, cell-free; method in brief: as §1
[6] = Stability in human CCRF-CEM cells up to 2 hrs by NMR spectral analysis; assay type: ADME, cell-based
[7] = tested on: Plasma; experiment: Drug metabolism in human plasma assessed as [Cys-Arg-Phe-Phe-Cys]-COOH metabolite formation after 15 to 30 mins by ESI-RP-HPLC analysis; assay type: ADME, cell-free; method in brief: as §1
[8] = biological target: T1, C-X-C chemokine receptor type 4; experiment: Binding affinity to CXCR4 in human CCRF-CEM cell membranes assessed as signal to noise ratio in presence of 0.1 mM plerixafor by STD-NMR method; method in brief: as §2
[9] = biological target: T1, C-X-C chemokine receptor type 4; experiment: Binding affinity to CXCR4 in human CCRF-CEM cell membranes in presence of plerixafor by WaterLOGSY-NMR method; method in brief: as §2
[10] = biological target: T1, C-X-C chemokine receptor type 4; experiment: Binding affinity to CXCR4 in human CCRF-CEM cell membranes assessed as signal to noise ratio in presence of 0.01 mM plerixafor by STD-NMR method; method in brief: as §2
[11] = biological target: T1, C-X-C chemokine receptor type 4; experiment: Binding affinity to CXCR4 in human CCRF-CEM cell membranes assessed as signal to noise ratio by STD-NMR method; method in brief: as §2
[12] = biological target: T1, C-X-C chemokine receptor type 4; experiment: Binding affinity to CXCR4 in human CCRF-CEM cell membranes by WaterLOGSY-NMR method; method in brief: as §2
[13] = biological target: T1, C-X-C chemokine receptor type 4; experiment: Binding affinity to CXCR4 (unknown origin) expressed in CHO cell membranes assessed as signal to noise ratio by STD-NMR method; method in brief: as §2
[14] = organism: Cricetulus griseus; experiment: Binding affinity to CHO cell membranes assessed as signal to noise ratio by STD-NMR method; method in brief: as §2
[15] = tested on: Plasma; experiment: Stability in human plasma up to 120 mins by ESI-RP-HPLC analysis; assay type: ADME, cell-free; conditions: 2 h; method in brief: as §1
[16] = Stability in human CCRF-CEM cells up to 6 hrs by NMR spectral analysis; assay type: ADME, cell-based

Structure (SMILES): C[C@H](NC(=O)c1ccc(NC(=N)N)cc1)C(=O)N[C@H]1CSSC[C@@H](C(=O)O)NC(=O)[C@H](Cc2ccccc2)NC(=O)[C@H](Cc2ccccc2)NC(=O)[C@H](CCCNC(=N)N)NC1=O (HELM PEPTIDE1{[N=C(N)Nc1ccc(C(=O)[*:2])cc1].A.C.R.F.F.C}$PEPTIDE1,PEPTIDE1,3:R3-7:R3$$$V2.0)
IC50 [2]: > 10 µM

Structure (SMILES): C[C@@H]1NC(=O)[C@H](Cc2ccccc2)NC(=O)[C@@H](NC(=O)[C@H](CCCNC(=N)N)NC(=O)[C@@H](N)Cc2ccccc2)CSSC[C@@H](C(=O)O)NC(=O)[C@H](CCCNC(=N)N)NC1=O (HELM PEPTIDE1{F.R.C.F.A.R.C}$PEPTIDE1,PEPTIDE1,3:R3-7:R3$$$V2.0)
Ratio [13]: 10.2
IC50 [2]: > 10 µM
Ratio [14]: 11.7

Structure (SMILES): C[C@H](NC(=O)C1CCN(C(=N)N)CC1)C(=O)N[C@H]1CSSC[C@@H](C(=O)O)NC(=O)[C@H](Cc2ccccc2)NC(=O)[C@H](Cc2ccccc2)NC(=O)[C@H](CCCNC(=N)N)NC1=O (HELM PEPTIDE1{[N=C(N)N1CCC(C(=O)[*:2])CC1].A.C.R.F.F.C}$PEPTIDE1,PEPTIDE1,3:R3-7:R3$$$V2.0)
IC50 [2]: > 10 µM

Structure (SMILES): CC(=O)N[C@@H](CCCNC(=N)N)C(=O)N[C@@H](C)C(=O)N[C@H]1CSSC[C@@H](C(=O)O)NC(=O)[C@H](Cc2ccccc2)NC(=O)[C@H](Cc2ccccc2)NC(=O)[C@H](CCCNC(=N)N)NC1=O (HELM PEPTIDE1{[ac].R.A.C.R.F.F.C}$PEPTIDE1,PEPTIDE1,4:R3-8:R3$$$V2.0)
Activity [12]: Active

Continued, values first:

Drug metabolism [1]: Metabolite_Detected
Structure (SMILES): N=C(N)NCCC[C@@H]1NC(=O)[C@@H](N)CSSC[C@@H](C(=O)O)NC(=O)[C@H](Cc2ccccc2)NC(=O)[C@H](Cc2ccccc2)NC1=O (HELM PEPTIDE1{C.R.F.F.C}$PEPTIDE1,PEPTIDE1,1:R3-5:R3$$$V2.0)

Ratio [3]: 6.1
Ratio [4]: 6.3
half-life [5]: 22 min
Stability [6]: Unstable
Drug metabolism [7]: Metabolite_Detected
Ratio [8]: 5.9
Activity [9]: inactive
Ratio [10]: 7.2
Ratio [11]: 13.3
Activity [12]: Active
Structure (SMILES): C[C@H](NC(=O)[C@@H](N)CCCNC(=N)N)C(=O)N[C@H]1CSSC[C@@H](C(=O)O)NC(=O)[C@H](Cc2ccccc2)NC(=O)[C@H](Cc2ccccc2)NC(=O)[C@H](CCCNC(=N)N)NC1=O

IC50 [2]: > 10 µM
Structure (SMILES): C[C@H](NC(=O)CCCNC(=N)N)C(=O)N[C@H]1CSSC[C@@H](C(=O)O)NC(=O)[C@H](Cc2ccccc2)NC(=O)[C@H](Cc2ccccc2)NC(=O)[C@H](CCCNC(=N)N)NC1=O (HELM PEPTIDE1{[N=C(N)NCCCC(=O)[*:2]].A.C.R.F.F.C}$PEPTIDE1,PEPTIDE1,3:R3-7:R3$$$V2.0)

Ratio [13]: 9.6
IC50 [2]: > 10 µM
Ratio [14]: 8.2
Structure (SMILES): C[C@H](NC(=O)[C@H](N)CCCNC(=N)N)C(=O)N[C@H]1CSSC[C@@H](C(=O)O)NC(=O)[C@H](Cc2ccccc2)NC(=O)[C@H](Cc2ccccc2)NC(=O)[C@H](CCCNC(=N)N)NC1=O

half-life [5]: > 120 min
Ratio [13]: 35.9
IC50 [2]: 3.2 µM
Stability [15]: Stable
Ratio [11]: 10
Ratio [14]: 12.5
Stability [16]: Stable
Structure (SMILES): C[C@H](NC(=O)c1cccc(NC(=N)N)c1)C(=O)N[C@H]1CSSC[C@@H](C(=O)O)NC(=O)[C@H](Cc2ccccc2)NC(=O)[C@H](Cc2ccccc2)NC(=O)[C@H](CCCNC(=N)N)NC1=O (HELM PEPTIDE1{[N=C(N)Nc1cccc(C(=O)[*:2])c1].A.C.R.F.F.C}$PEPTIDE1,PEPTIDE1,3:R3-7:R3$$$V2.0)
